Assays:
[1] = system: Mus musculus; assay: Toxicity in mouse P388 cells allografted CD2F1 mouse assessed as mouse survival at 6.25 mg/kg, ip of total 9 doses starting 24 hrs post tumor inoculation measured on day 5 of inoculation relative to control; assay type: organism-based; parameters: dose 6.25 mg/kg, route intraperitoneal; conditions: in vivo
Procedure, shortened: (§1)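 Male CD2F1 mice bearing ip P388 leukemia (6×10^6 cells) were dosed ip with nine daily doses in distilled water–Tween 80 suspension, starting 24 h after inoculation. Survivors per group of 6 were counted on day 5, i.e. 4 days after the first dose. Body-weight change of treated minus control mice was also recorded.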

[2] = system: Mus musculus; assay: Toxicity in mouse P388 cells allografted CD2F1 mouse assessed as mouse survival at 12.5 mg/kg, ip of total 9 doses starting 24 hrs post tumor inoculation measured on day 5 of inoculation relative to control; assay type: organism-based; parameters: dose 12.5 mg/kg, route intraperitoneal; conditions: in vivo; procedure, shortened: as §1
[3] = system: P388; assay: Antitumor activity against mouse P388 cells allografted in CD2F1 mouse assessed as increase in mouse survival at 50 mg/kg, ip of total 9 doses starting 24 hrs post tumor inoculation measured on day 5 of inoculation relative to control; assay type: functional; conditions: route intraperitoneal
Procedure, shortened: (§2)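 Male CD2F1 mice inoculated ip with 6×10^6 P388 leukemia cells. Dosing was ip as a suspension in distilled water–Tween 80, nine daily doses starting 24 h after inoculation. Activity was read as median survival time of treated vs control mice (% T/C); % T/C ≥ 120 was considered significant. Groups were 6 mice.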

[4] = system: Mus musculus; assay: Toxicity in mouse P388 cells allografted CD2F1 mouse assessed as mouse survival at 25 mg/kg, ip of total 9 doses starting 24 hrs post tumor inoculation measured on day 5 of inoculation relative to control; assay type: organism-based; parameters: dose 25 mg/kg, route intraperitoneal; conditions: in vivo; procedure, shortened: as §1
[5] = system: Mus musculus; assay: Toxicity in mouse P388 cells allografted CD2F1 mouse assessed as mouse survival at 3.12 mg/kg, ip of total 9 doses starting 24 hrs post tumor inoculation measured on day 5 of inoculation relative to control; assay type: organism-based; parameters: dose 3.12 mg/kg, route intraperitoneal; conditions: in vivo; procedure, shortened: as §1
[6] = system: Mus musculus; assay: Toxicity in mouse P388 cells allografted CD2F1 mouse assessed as body weight loss at 50 mg/kg, ip of total 9 doses starting 24 hrs post tumor inoculation measured on day 5 of inoculation relative to control; assay type: organism-based; parameters: dose 50 mg/kg, route intraperitoneal; conditions: in vivo
Procedure, shortened: (§3)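 Male CD2F1 mice inoculated ip with 6×10^6 P388 leukemia cells. Compounds given ip as distilled water–Tween 80 suspension, nine daily doses starting 24 h after inoculation; six mice per dose group. Treated-minus-control body-weight change (T − C) and toxicity-day survivors recorded on day 5 (4 days after first dose).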

[7] = system: P388; assay: Antitumor activity against mouse P388 cells allografted in CD2F1 mouse assessed as increase in mouse survival at 3.12 mg/kg, ip of total 9 doses starting 24 hrs post tumor inoculation measured on day 5 of inoculation relative to control; assay type: functional; conditions: route intraperitoneal; procedure, shortened: as §2
[8] = system: Mus musculus; assay: Toxicity in mouse P388 cells allografted CD2F1 mouse assessed as body weight loss at 6.25 mg/kg, ip of total 9 doses starting 24 hrs post tumor inoculation measured on day 5 of inoculation relative to control; assay type: organism-based; parameters: dose 6.25 mg/kg, route intraperitoneal; conditions: in vivo; procedure, shortened: as §3
[9] = system: Mus musculus; assay: Toxicity in mouse P388 cells allografted CD2F1 mouse assessed as body weight loss at 12.5 mg/kg, ip of total 9 doses starting 24 hrs post tumor inoculation measured on day 5 of inoculation relative to control; assay type: organism-based; parameters: dose 12.5 mg/kg, route intraperitoneal; conditions: in vivo; procedure, shortened: as §3
[10] = system: Mus musculus; assay: Toxicity in mouse P388 cells allografted CD2F1 mouse assessed as body weight loss at 25 mg/kg, ip of total 9 doses starting 24 hrs post tumor inoculation measured on day 5 of inoculation relative to control; assay type: organism-based; parameters: dose 25 mg/kg, route intraperitoneal; conditions: in vivo; procedure, shortened: as §3
[11] = system: P388; assay: Antitumor activity against mouse P388 cells allografted in CD2F1 mouse assessed as increase in mouse survival at 12.5 mg/kg, ip of total 9 doses starting 24 hrs post tumor inoculation measured on day 5 of inoculation relative to control; assay type: functional; conditions: route intraperitoneal; procedure, shortened: as §2
[12] = system: P388; assay: Antitumor activity against mouse P388 cells allografted in CD2F1 mouse assessed as increase in mouse survival at 6.25 mg/kg, ip of total 9 doses starting 24 hrs post tumor inoculation measured on day 5 of inoculation relative to control; assay type: functional; conditions: route intraperitoneal; procedure, shortened: as §2
[13] = system: P388; assay: Antitumor activity against mouse P388 cells allografted in CD2F1 mouse assessed as increase in mouse survival at 25 mg/kg, ip of total 9 doses starting 24 hrs post tumor inoculation measured on day 5 of inoculation relative to control; assay type: functional; conditions: route intraperitoneal; procedure, shortened: as §2
[14] = system: Mus musculus; assay: Toxicity in mouse P388 cells allografted CD2F1 mouse assessed as body weight loss at 3.12 mg/kg, ip of total 9 doses starting 24 hrs post tumor inoculation measured on day 5 of inoculation relative to control; assay type: organism-based; parameters: dose 3.12 mg/kg, route intraperitoneal; conditions: in vivo; procedure, shortened: as §3

CNC(=O)OCc1c(COC(=O)NC)c(-c2ccc(SC)cc2)n(C)c1C
Activity [1]: Non-toxic
Activity [2]: Non-toxic
T/C [3]: 150%
Activity [4]: Non-toxic
Activity [5]: Non-toxic
Activity [6]: 2.9 g
T/C [7]: 187%
Activity [8]: 1.4 g
Activity [9]: 4.3 g
Activity [10]: 3.1 g
T/C [11]: 144%
T/C [12]: 143%
T/C [13]: 144%
Activity [14]: 2.1 g
